Measurements reported in ChEMBL document CHEMBL1287740, “Synthesis and bio-evaluation of alkylaminoaryl phenyl cyclopropyl methanones as antitubercular and antimalarial agents” (Bioorg Med Chem, 2010).
≈ marks a conversion by molar mass, not a printed value. Calls of active or inactive are those of the source. The rule behind the calls is not given here.

Key:
[1] = Cytotoxicity against african green monkey Vero cells after 72 hrs; type: cell-based; details: chlorocebus sabaeus
Procedure, shortened: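 Vero (C1008 monkey kidney) cells grown in MEM + 15% FBS, 5% CO2, 37 °C. Trypsinized cells at 1 × 10^5 cells/ml seeded and allowed to adhere overnight, then exposed to serial compound dilutions for 72 h. Resazurin added and fluorescence read after 4 h.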

Mycolicibacterium aurum [2] = test: Inhibition of type II fatty acid biosynthesis pathway in Mycobacterium aurum at 10 to 50 uM after 12 hrs by lacZ reporter assay relative to untreated control; type: functional, organism-based
Procedure, shortened: (§1)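 Recombinant M. aurum lacZ reporter strains (kasA promoter or hsp60 promoter) grown in Sauton's medium with kanamycin at 37 °C to 0.5 OD600, diluted to 0.04–0.05 OD, equilibrated 2 h, then treated 12 h at 37 °C (10, 25, 50, 75 µM). Cells sonicated in PBS pH 7.2 and protein normalized by Bradford. β-gal measured with ONPG (4 mg/ml), 30 min at 37 °C, stopped with Na2CO3, OD 410 nm. Triplicates, relative to untreated control.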

Mycolicibacterium aurum [3] = test: Inhibition of type II fatty acid biosynthesis pathway in recombinant Mycobacterium aurum carrying hsp60 promoter assessed as cell viability at 10 to 50 uM after 12 hrs by lacZ reporter assay relative to untreated control; type: functional, organism-based
Procedure, shortened: (§2)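 M. aurum (recombinant reporter strains) grown in Sauton's medium with 0.05% Tween-80 and kanamycin to 0.6 OD600, diluted to 0.05 OD. 1 × 10^5 cells inoculated into 5 ml medium with varying compound concentrations, grown 12 h at 37 °C with shaking. Viable cells counted by 10-fold serial dilution plating on nutrient agar-Tween-kanamycin. % inhibition calculated with untreated colony count taken as 100%.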

Mycolicibacterium aurum [4] = test: Inhibition of type II fatty acid biosynthesis pathway in recombinant Mycobacterium aurum carrying hsp60 promoter assessed as cell viability at 25 uM after 12 hrs by lacZ reporter assay relative to untreated control; type: functional; procedure, shortened: as §2
Mycolicibacterium aurum [5] = test: Inhibition of type II fatty acid biosynthesis pathway in recombinant Mycobacterium aurum carrying hsp60 promoter assessed as beta-galactosidase activity at 10 to 50 uM after 12 hrs by lacZ reporter assay relative to untreated control; type: functional, organism-based; procedure, shortened: as §1
Mycolicibacterium aurum [6] = test: Inhibition of type II fatty acid biosynthesis pathway in Mycobacterium aurum assessed as cell viability at 10 to 50 uM after 12 hrs by lacZ reporter assay relative to untreated control; type: functional, organism-based; procedure, shortened: as §2
Mycolicibacterium aurum [7] = test: Inhibition of type II fatty acid biosynthesis pathway in recombinant Mycobacterium aurum carrying hsp60 promoter assessed as cell viability at 10 uM after 12 hrs by lacZ reporter assay relative to untreated control; type: functional; procedure, shortened: as §2
[8] = Selectivity index, ratio of CC50 for african green monkey (Cercopithecus aethiops) Vero cells to IC50 for Plasmodium falciparum 3D7; type: functional
Procedure, shortened: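 Ratio of Vero CC50 (resazurin fluorescence after 72 h exposure) to P. falciparum 3D7 IC50 (radiolabelled hypoxanthine uptake; 24 h compound exposure, then 48 h with label).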

Plasmodium falciparum [9] = test: Antimalarial activity against Plasmodium falciparum 3D7 assessed as maturation of schizonts after 24 to 32 hrs by microdilution method; type: functional
Procedure, shortened: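 P. falciparum 3D7 (chloroquine sensitive); twofold serial dilutions in complete RPMI 1640 from 10 mg/ml DMSO stocks, parasitized RBCs added (final hematocrit 3–4%, 1.0–2.0% parasitaemia, >95% rings). Incubated 24–32 h at 37 °C with 5% CO2. Thin smears stained with 15% Giemsa; schizont maturation scored against controls to give MIC.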

Mycolicibacterium aurum [10] = test: Inhibition of type II fatty acid biosynthesis pathway in recombinant Mycobacterium aurum carrying hsp60 promoter assessed as cell viability at 50 uM after 12 hrs by lacZ reporter assay relative to untreated control; type: functional; procedure, shortened: as §2
Mycolicibacterium aurum [11] = test: Inhibition of type II fatty acid biosynthesis pathway in recombinant Mycobacterium aurum carrying hsp60 promoter assessed as beta-galactosidase activity at 14 uM after 12 hrs by lacZ reporter assay relative to untreated control; type: functional, organism-based
Mycolicibacterium aurum [12] = test: Inhibition of type II fatty acid biosynthesis pathway in Mycobacterium aurum at 50 uM after 12 hrs by lacZ reporter assay relative to untreated control; type: functional; procedure, shortened: as §1
Mycolicibacterium aurum [13] = test: Inhibition of type II fatty acid biosynthesis pathway in Mycobacterium aurum at 25 uM after 12 hrs by lacZ reporter assay relative to untreated control; type: functional; procedure, shortened: as §1
Plasmodium falciparum [14] = test: Antimalarial activity against Plasmodium falciparum 3D7 assessed as radiolabeled hypoxanthine uptake after 48 hrs by scintillation counting; type: functional, organism-based; details: 3D7, 48 h
Procedure, shortened: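 Chloroquine-sensitive P. falciparum 3D7 asynchronous culture at 0.5% parasitaemia and 1.5% hematocrit, exposed to compounds for 24 h at 37 °C in CO2. Radiolabelled hypoxanthine (0.5 µCi/well) then added and incubation continued 48 h. Cells harvested onto filter paper, and radioactivity counted by scintillation β-counter. IC50 derived from hypoxanthine uptake.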

Mycolicibacterium aurum [15] = test: Inhibition of type II fatty acid biosynthesis pathway in recombinant Mycobacterium aurum carrying hsp60 promoter assessed as cell viability at 75 uM after 12 hrs by lacZ reporter assay relative to untreated control; type: functional; procedure, shortened: as §2
Mycolicibacterium aurum [16] = test: Inhibition of type II fatty acid biosynthesis pathway in recombinant Mycobacterium aurum carrying hsp60 promoter assessed as beta-galactosidase activity at 50 to 100 uM after 12 hrs by lacZ reporter assay relative to untreated control; type: functional, organism-based
Mycolicibacterium aurum [17] = test: Inhibition of type II fatty acid biosynthesis pathway in Mycobacterium aurum assessed as growth inhibition by cfu analysis; type: functional; procedure, shortened: as §2
[18] = test system: Mycobacterium tuberculosis; test: Antimicrobial activity against Mycobacterium tuberculosis H37Rv after 30 days by agar microdilution method; type: functional
Procedure, shortened: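 Twofold dilutions of compound in DMSO incorporated into Middlebrook 7H10 medium with OADC supplement in slanted tubes, preincubated 37 °C for 24 h, then streaked with H37Rv harvested from L-J medium into 0.85% saline with 0.05% Tween-80 (5 × 10^5 bacilli per tube). Incubated at 37 °C; MIC = lowest concentration giving complete inhibition of colonies versus drug-free control.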

Mycolicibacterium aurum [19] = test: Inhibition of type II fatty acid biosynthesis pathway in Mycobacterium aurum assessed as growth inhibition by lacZ reporter assay; type: functional; procedure, shortened: as §2
Mycolicibacterium aurum [20] = test: Inhibition of type II fatty acid biosynthesis pathway in Mycobacterium aurum assessed as beta-galactosidase activity at 50 to 100 uM after 12 hrs by lacZ reporter assay relative to untreated control; type: functional, organism-based

| SMILES | CC50 at 72 h [1] | inhibition (Mycolicibacterium aurum [2]) | inhibition (Mycolicibacterium aurum [3]) | inhibition at 25 µM (Mycolicibacterium aurum [4]) | inhibition (Mycolicibacterium aurum [5]) | inhibition (Mycolicibacterium aurum [6]) | inhibition at 10 µM (Mycolicibacterium aurum [7]) | Ratio CC50/IC50 [8] | MIC (Plasmodium falciparum [9]) | inhibition at 50 µM (Mycolicibacterium aurum [10]) | inhibition (Mycolicibacterium aurum [11]) | inhibition at 50 µM (Mycolicibacterium aurum [12]) | inhibition at 25 µM (Mycolicibacterium aurum [13]) | IC50 (Plasmodium falciparum [14]) | inhibition at 75 µM (Mycolicibacterium aurum [15]) | inhibition (Mycolicibacterium aurum [16]) | inhibition (INH) (Mycolicibacterium aurum [17]) | MIC [18] | inhibition (INH) (Mycolicibacterium aurum [19]) | inhibition (Mycolicibacterium aurum [20]) |
| --- | --- | --- | --- | --- | --- | --- | --- | --- | --- | --- | --- | --- | --- | --- | --- | --- | --- | --- | --- | --- |
| CN(C)CCCNc1ccc(C(=O)/C=C/c2ccc(Cl)cc2)cc1 | 5.92 µg/mL (≈ 17.3 µM) | Dose-dependent effect | Dose-dependent effect | 85.4% | inactive | Dose-dependent effect | 18.8% | 9.25 | 1.56 µg/mL (≈ 4.55 µM) | 88.7% | inactive | 88.1% | 83.4% | 0.64 µg/mL (≈ 1.87 µM) | 99.6% | – | – | – | – | – |
| CN(C)CCCNc1ccc(C(=O)C2CC2c2ccc(Cl)cc2)cc1 (stereo unspecified) | 15.8 µg/mL (≈ 44.4 µM) | – | – | – | – | – | – | 5.53 | 50 µg/mL (≈ 140 µM) | – | – | 57.4% | 46.3% | 2.86 µg/mL (≈ 8.01 µM) | – | inactive | >=85% | 6.25 µg/mL (≈ 17.5 µM) | >=85% | Active |
